# Test results taken from ChEMBL document CHEMBL4257484, “Membrane-active antimicrobial poly(amino-modified alkyl) β-cyclodextrins synthesized via click reactions” (Medchemcomm, 2018).
# Legend:
# [1] = Lipophilicity, log P of the compound; assay type: physicochemical; conditions: octanol/water
# [2] = tested on: Staphylococcus aureus; test: Antibacterial activity against methicillin-sensitive Staphylococcus aureus FDA 209P after 20 hrs by liquid microdilution method; assay type: functional
# Outline: (§1)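 Two-fold serial dilutions of compound in Mueller–Hinton broth, inoculated with 1 × 10^4 cells and cultured at 37 °C for 20 h in microtiter wells.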
# [3] = tested on: Bacillus subtilis; test: Antibacterial activity against drug-sensitive Bacillus subtilis 168 after 20 hrs by liquid microdilution method; assay type: functional; conditions: subsp. subtilis str. 168, 20 h; outline: as §1
# [4] = tested on: Escherichia coli; test: Antibacterial activity against drug-sensitive Escherichia coli K-12 W3110 after 20 hrs by liquid microdilution method; assay type: functional; conditions: K-12 substr. W3110, 20 h; outline: as §1
# [5] = tested on: Salmonella typhimurium; test: Antibacterial activity against drug-sensitive Salmonella typhimurium LT2 after 20 hrs by liquid microdilution method; assay type: functional, Salmonella enterica subsp. enterica serovar Typhimurium; conditions: Salmonella enterica, LT2, 20 h; outline: as §1
# [6] = tested on: Pseudomonas aeruginosa; test: Antibacterial activity against drug-sensitive Pseudomonas aeruginosa PAO1 after 20 hrs by liquid microdilution method; assay type: functional; conditions: PAO1, 20 h; outline: as §1
# [7] = Hemolytic activity in rabbit RBC at 50 uM after 20 mins relative to control; assay type: ADME, cell-based, Oryctolagus cuniculus, Erythrocyte; conditions: rabbit red blood cells (erythrocytes), read-out: Activity
# Outline: (§2)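 Rabbit erythrocytes suspended in 150 mM NaCl/10 mM Hepes-NaOH, pH 7.4, at 0.5% hematocrit (final) and incubated with compound at 37 °C. The table footnote gives 20 min; the methods section gives 30 min. Hemolysis was read as absorbance at 540 nm, with 50 µM lysolecithin defining 100% hemolysis.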
# [8] = Hemolytic activity in rabbit RBC at 20 uM after 20 mins relative to control; assay type: ADME, cell-based, Oryctolagus cuniculus, Erythrocyte; conditions: rabbit red blood cells (erythrocytes), read-out: Activity; outline: as §2
# [9] = Hemolytic activity in rabbit RBC at 10 uM after 20 mins relative to control; assay type: ADME, cell-based, Oryctolagus cuniculus, Erythrocyte; conditions: rabbit red blood cells (erythrocytes), read-out: Activity; outline: as §2
# [10] = Hemolytic activity in rabbit RBC at 5 uM after 20 mins relative to control; assay type: ADME, cell-based, Oryctolagus cuniculus, Erythrocyte; conditions: rabbit red blood cells (erythrocytes), read-out: Activity; outline: as §2
# [11] = Hemolytic activity in rabbit RBC at 2 uM after 20 mins relative to control; assay type: ADME, cell-based, Oryctolagus cuniculus, Erythrocyte; conditions: rabbit red blood cells (erythrocytes), read-out: Activity; outline: as §2
# [12] = Hemolytic activity in rabbit RBC at 1 uM after 20 mins relative to control; assay type: ADME, cell-based, Oryctolagus cuniculus, Erythrocyte; conditions: rabbit red blood cells (erythrocytes), read-out: Activity; outline: as §2
# [13] = tested on: Staphylococcus aureus; test: Antibacterial activity against methicillin-resistant Staphylococcus aureus MS29202 after 18 to 20 hrs by agar dilution method; assay type: functional
# Outline: (§3)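 Agar dilution per CLSI. Overnight broth cultures were diluted 100-fold, and one loopful (about 10^5 to 10^4 CFU) was spotted onto agar plates containing the CD. Growth was scored after 18–20 h at 37 °C. MIC values are in µM.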
# [14] = tested on: Streptococcus agalactiae; test: Antibacterial activity against drug-resistant Streptococcus agalactiae B1 after 18 to 20 hrs by agar dilution method; assay type: functional; outline: as §3
# [15] = tested on: Enterococcus faecium; test: Antibacterial activity against drug-resistant Enterococcus faecium MS29120 after 18 to 20 hrs by agar dilution method; assay type: functional; outline: as §3
# [16] = tested on: Enterococcus faecalis; test: Antibacterial activity against drug-resistant Enterococcus faecalis MS29030 after 18 to 20 hrs by agar dilution method; assay type: functional; outline: as §3
# [17] = tested on: Enterococcus faecalis; test: Antibacterial activity against vancomycin-resistant Enterococcus faecalis MS29016 after 18 to 20 hrs by agar dilution method; assay type: functional; outline: as §3
SMILES,logP [1],MIC [2] [µM],MIC [3] [µM],MIC [4] [µM],MIC [5] [µM],MIC [6] [µM],"hemolysis at 20 min, 50 µM [7] [%]","hemolysis at 20 min, 20 µM [8] [%]","hemolysis at 20 min, 10 µM [9] [%]","hemolysis at 20 min, 5 µM [10] [%]","hemolysis at 20 min, 2 µM [11] [%]","hemolysis at 20 min, 1 µM [12] [%]",MIC [13] [µM],MIC [14] [µM],MIC [15] [µM],MIC [16] [µM],MIC [17] [µM]
O[C@@H]1[C@@H](O)[C@H]2O[C@H]3[C@H](O)[C@@H](O)[C@@H](O[C@H]4[C@H](O)[C@@H](O)[C@@H](O[C@H]5[C@H](O)[C@@H](O)[C@@H](O[C@H]6[C@H](O)[C@@H](O)[C@@H](O[C@H]7[C@H](O)[C@@H](O)[C@@H](O[C@H]8[C@H](O)[C@@H](O)[C@@H](O[C@@H]1[C@@H](Cn1cc(CNCc9ccccc9)nn1)O2)O[C@@H]8Cn1cc(CNCc2ccccc2)nn1)O[C@@H]7Cn1cc(CNCc2ccccc2)nn1)O[C@@H]6Cn1cc(CNCc2ccccc2)nn1)O[C@@H]5Cn1cc(CNCc2ccccc2)nn1)O[C@@H]4Cn1cc(CNCc2ccccc2)nn1)O[C@@H]3Cn1cc(CNCc2ccccc2)nn1,-0.26,5,5,21,21,21,11,3,2,4,4,2,41,21,41,> 41,41
O[C@@H]1[C@@H](O)[C@H]2O[C@H]3[C@H](O)[C@@H](O)[C@@H](O[C@H]4[C@H](O)[C@@H](O)[C@@H](O[C@H]5[C@H](O)[C@@H](O)[C@@H](O[C@H]6[C@H](O)[C@@H](O)[C@@H](O[C@H]7[C@H](O)[C@@H](O)[C@@H](O[C@H]8[C@H](O)[C@@H](O)[C@@H](O[C@@H]1[C@@H](Cn1cc(CNCC9CCCC9)nn1)O2)O[C@@H]8Cn1cc(CNCC2CCCC2)nn1)O[C@@H]7Cn1cc(CNCC2CCCC2)nn1)O[C@@H]6Cn1cc(CNCC2CCCC2)nn1)O[C@@H]5Cn1cc(CNCC2CCCC2)nn1)O[C@@H]4Cn1cc(CNCC2CCCC2)nn1)O[C@@H]3Cn1cc(CNCC2CCCC2)nn1,-0.58,1 to 5,21,21,> 42,> 42,8,2,1,1,1,2,21,10,21,> 42,> 42
O[C@@H]1[C@@H](O)[C@H]2O[C@H]3[C@H](O)[C@@H](O)[C@@H](O[C@H]4[C@H](O)[C@@H](O)[C@@H](O[C@H]5[C@H](O)[C@@H](O)[C@@H](O[C@H]6[C@H](O)[C@@H](O)[C@@H](O[C@H]7[C@H](O)[C@@H](O)[C@@H](O[C@H]8[C@H](O)[C@@H](O)[C@@H](O[C@@H]1[C@@H](Cn1cc(CNCC9CCCCC9)nn1)O2)O[C@@H]8Cn1cc(CNCC2CCCCC2)nn1)O[C@@H]7Cn1cc(CNCC2CCCCC2)nn1)O[C@@H]6Cn1cc(CNCC2CCCCC2)nn1)O[C@@H]5Cn1cc(CNCC2CCCCC2)nn1)O[C@@H]4Cn1cc(CNCC2CCCCC2)nn1)O[C@@H]3Cn1cc(CNCC2CCCCC2)nn1,-0.16,3 to 10,3,5,10,20,107,78,38,13,0,0,40,40,20,> 40,40
